Among the data in ChEMBL document CHEMBL1142716, “2-Hydroxy-4,6-diamino-[1,3,5]triazines: a novel class of VEGF-R2 (KDR) tyrosine kinase inhibitors” (J Med Chem, 2005) are IC50 and Activity values, retold here.

SMILES strings stand for the structures.

Assay [1] deals with Fibroblast growth factor receptor 1 (Mus musculus, UniProt P16092). Description: Inhibition of mouse Fibroblast growth factor receptor 1 expressed in NIH 3T3 fibroblasts. The procedure, abridged:
(§1)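 Cell-based counterscreen for growth-factor-induced p42/44 MAP kinase phosphorylation through EGFR, insulin receptor or FGFR-1. Cells were grown, treated and fixed in 96-well plates, and phosphorylation was read by phospho-specific ELISA.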

A short description of assay [2]: Inhibition of fibroblast growth factor receptor 1.
In assay [3] the target is T1, Insulin receptor (Homo sapiens, UniProt P06213). Description: Inhibition of beta IRK tyrosine kinase.
T1 sequence (P06213 28-758 limits assumed): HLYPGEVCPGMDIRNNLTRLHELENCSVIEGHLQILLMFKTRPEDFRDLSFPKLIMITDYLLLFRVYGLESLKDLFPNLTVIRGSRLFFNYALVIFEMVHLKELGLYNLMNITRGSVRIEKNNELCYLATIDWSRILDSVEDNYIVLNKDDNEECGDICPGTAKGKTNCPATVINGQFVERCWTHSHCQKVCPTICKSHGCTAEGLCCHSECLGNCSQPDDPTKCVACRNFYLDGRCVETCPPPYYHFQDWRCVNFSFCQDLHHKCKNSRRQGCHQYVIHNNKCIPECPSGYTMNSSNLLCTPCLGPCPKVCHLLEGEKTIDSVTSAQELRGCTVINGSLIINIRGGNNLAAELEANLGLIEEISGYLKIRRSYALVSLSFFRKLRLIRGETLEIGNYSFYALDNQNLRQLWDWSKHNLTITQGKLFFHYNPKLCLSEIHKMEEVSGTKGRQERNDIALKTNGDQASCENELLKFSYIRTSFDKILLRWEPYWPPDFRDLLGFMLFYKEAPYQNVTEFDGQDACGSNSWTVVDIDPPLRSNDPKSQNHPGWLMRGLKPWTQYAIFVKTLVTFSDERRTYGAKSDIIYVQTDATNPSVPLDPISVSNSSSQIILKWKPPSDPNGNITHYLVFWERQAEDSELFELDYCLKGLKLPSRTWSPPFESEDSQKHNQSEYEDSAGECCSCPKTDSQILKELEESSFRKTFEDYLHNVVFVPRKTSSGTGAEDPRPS
T1 sequence (P06213 763-1382 limits assumed): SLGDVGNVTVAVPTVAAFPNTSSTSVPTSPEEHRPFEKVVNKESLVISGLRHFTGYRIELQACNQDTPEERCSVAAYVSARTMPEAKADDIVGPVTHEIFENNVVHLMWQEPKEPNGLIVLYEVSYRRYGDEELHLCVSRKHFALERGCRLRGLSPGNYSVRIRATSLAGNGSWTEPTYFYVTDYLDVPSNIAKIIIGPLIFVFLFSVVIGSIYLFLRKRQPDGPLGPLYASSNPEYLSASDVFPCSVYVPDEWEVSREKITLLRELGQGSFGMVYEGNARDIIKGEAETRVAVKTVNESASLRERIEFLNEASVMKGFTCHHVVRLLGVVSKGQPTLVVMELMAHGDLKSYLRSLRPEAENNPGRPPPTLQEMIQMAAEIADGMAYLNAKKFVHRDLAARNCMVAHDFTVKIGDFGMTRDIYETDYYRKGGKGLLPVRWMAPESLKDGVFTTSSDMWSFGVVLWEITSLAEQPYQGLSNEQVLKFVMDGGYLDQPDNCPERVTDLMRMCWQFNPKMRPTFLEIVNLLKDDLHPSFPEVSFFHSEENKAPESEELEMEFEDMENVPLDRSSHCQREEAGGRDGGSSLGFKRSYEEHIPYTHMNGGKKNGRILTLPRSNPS
The target in assay [4] is Platelet-derived growth factor receptor (Homo sapiens, UniProt P09619+P16234). Description: Inhibition of PDGF-R2 tyrosine kinase. It is filed as protein-complex assay.
For assay [5], the target named is T2, Vascular endothelial growth factor receptor 2 (Homo sapiens, UniProt P35968). Description: In vitro inhibition of Vascular endothelial growth factor receptor 2 at 10 uM ATP.
T2 sequence (P35968 whole entry): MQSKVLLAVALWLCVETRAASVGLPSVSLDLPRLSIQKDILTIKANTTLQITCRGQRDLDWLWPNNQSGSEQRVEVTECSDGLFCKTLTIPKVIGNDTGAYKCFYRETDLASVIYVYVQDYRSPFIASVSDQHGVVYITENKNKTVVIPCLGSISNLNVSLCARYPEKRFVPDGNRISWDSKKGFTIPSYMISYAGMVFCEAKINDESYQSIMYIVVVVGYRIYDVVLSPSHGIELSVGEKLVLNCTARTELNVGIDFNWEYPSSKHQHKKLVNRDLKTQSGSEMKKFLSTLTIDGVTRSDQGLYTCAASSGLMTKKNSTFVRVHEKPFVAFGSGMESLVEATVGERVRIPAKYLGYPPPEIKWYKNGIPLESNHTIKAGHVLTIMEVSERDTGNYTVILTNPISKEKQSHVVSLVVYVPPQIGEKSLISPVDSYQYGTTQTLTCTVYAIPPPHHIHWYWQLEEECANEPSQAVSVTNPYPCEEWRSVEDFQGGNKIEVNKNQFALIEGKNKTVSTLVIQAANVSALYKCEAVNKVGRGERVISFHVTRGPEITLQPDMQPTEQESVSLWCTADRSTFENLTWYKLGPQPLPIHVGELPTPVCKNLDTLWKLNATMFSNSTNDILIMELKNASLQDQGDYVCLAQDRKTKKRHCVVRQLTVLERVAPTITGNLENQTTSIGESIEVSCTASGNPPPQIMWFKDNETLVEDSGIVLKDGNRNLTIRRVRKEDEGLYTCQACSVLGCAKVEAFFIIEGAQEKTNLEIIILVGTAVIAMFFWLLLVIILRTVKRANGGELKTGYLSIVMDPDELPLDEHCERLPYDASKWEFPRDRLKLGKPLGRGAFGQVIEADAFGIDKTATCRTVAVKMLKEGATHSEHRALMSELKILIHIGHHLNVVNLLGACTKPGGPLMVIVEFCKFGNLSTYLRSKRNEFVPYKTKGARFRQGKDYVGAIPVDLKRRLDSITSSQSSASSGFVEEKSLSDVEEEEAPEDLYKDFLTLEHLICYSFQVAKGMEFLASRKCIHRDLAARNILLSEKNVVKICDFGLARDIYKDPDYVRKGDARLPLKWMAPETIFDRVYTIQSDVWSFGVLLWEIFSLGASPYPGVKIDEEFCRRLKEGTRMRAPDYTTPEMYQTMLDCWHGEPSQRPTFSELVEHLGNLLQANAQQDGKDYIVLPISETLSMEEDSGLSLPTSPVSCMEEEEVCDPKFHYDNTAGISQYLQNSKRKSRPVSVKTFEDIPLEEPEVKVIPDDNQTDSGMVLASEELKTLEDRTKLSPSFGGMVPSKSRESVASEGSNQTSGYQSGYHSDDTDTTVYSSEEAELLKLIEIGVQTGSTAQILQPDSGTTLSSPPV
The target in assay [6] is Angiopoietin-1 receptor (Homo sapiens, UniProt Q02763). Description: Inhibition of tyrosine protein kinase receptor TIE-2.
Angiopoietin-1 receptor, sequence (Q02763 whole entry): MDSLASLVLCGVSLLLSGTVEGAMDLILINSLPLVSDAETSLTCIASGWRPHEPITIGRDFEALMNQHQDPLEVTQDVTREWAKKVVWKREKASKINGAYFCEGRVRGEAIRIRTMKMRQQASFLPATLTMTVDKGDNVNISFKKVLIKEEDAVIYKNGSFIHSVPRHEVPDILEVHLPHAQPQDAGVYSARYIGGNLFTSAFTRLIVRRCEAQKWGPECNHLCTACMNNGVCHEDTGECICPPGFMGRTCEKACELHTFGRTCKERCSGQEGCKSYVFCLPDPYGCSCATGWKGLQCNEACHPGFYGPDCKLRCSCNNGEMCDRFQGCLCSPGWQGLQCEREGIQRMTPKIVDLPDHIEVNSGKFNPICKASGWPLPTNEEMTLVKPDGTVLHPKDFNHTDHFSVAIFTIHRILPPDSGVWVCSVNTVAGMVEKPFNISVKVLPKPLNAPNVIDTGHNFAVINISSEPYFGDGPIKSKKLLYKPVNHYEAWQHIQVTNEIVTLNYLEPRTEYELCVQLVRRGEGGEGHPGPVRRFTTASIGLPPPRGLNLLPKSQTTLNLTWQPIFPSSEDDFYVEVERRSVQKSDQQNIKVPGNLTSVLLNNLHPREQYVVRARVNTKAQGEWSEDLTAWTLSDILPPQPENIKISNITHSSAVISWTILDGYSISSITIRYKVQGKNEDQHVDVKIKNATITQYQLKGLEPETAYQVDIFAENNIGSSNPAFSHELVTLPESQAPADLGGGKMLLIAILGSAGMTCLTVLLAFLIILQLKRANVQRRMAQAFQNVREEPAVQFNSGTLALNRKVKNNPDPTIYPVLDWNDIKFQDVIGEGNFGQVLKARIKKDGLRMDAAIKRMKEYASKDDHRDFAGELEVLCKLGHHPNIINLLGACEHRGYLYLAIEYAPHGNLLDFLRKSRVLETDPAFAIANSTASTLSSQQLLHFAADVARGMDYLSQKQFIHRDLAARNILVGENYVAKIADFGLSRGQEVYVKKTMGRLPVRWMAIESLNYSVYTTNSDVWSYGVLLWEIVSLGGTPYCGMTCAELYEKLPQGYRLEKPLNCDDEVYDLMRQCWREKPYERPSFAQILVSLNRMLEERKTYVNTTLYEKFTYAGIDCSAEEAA
A short description of assay [7]: Inhibition of c-Src tyrosine kinase.
In assay [8] the target is Macrophage colony-stimulating factor 1 receptor (Homo sapiens, UniProt P07333). Description: Inhibition of c-fms tyrosine kinase.
The target in assay [9] is T3, Epidermal growth factor receptor (Homo sapiens, UniProt P00533). Description: Inhibition of human Epidermal growth factor receptor expressed in A431. The procedure, abridged: (§2)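 Cell-based counterscreen. Cells were grown, treated with compound and fixed in wells. EGF-R-induced phosphorylation of MAP kinase was then read directly by a phosphorylation-specific ELISA.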

Assay [10] concerns the target T2, Vascular endothelial growth factor receptor 2. Description: Inhibition of KDR-induced MAP kinase autophosphorylation assay in HUVEC cells. It is filed as functional, cell-based. The procedure, abridged: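 Low-passage HUVECs (passage 3-12) were grown to confluence, serum-starved, treated with compound or DMSO, then stimulated with VEGF. Cells were lysed, run on SDS-PAGE and immunoblotted quantitatively with a phospho-p42/44 MAP kinase (pERK1/2) antibody. Inhibition is expressed as a percent of VEGF-stimulated phosphorylation in DMSO controls. IC50 values are the mean of three independent experiments.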

Assay [11] has as its target T1, Insulin receptor. Description: Inhibition of human Insulin receptor expressed in CHO cells. It is filed as cell-based. The procedure, abridged:
as §1

Assay [12] concerns HUVEC. Description: Inhibitory concentration against HUVEC cells. The following applies: Homo sapiens. It is filed as functional, cell-based.
For assay [13], the target named is T3, Epidermal growth factor receptor. Description: Inhibition of human epidermal growth factor receptor. Put shortly: as §2
Assay [14] is filed under the species Rattus norvegicus. Description: Total tube length (arbitrary units) of aortic rings was measured by aortic ring assay in rat at 30 uM concentration of the compound. It is filed as functional, Aorta. Put shortly: (§3)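 Rings cut from rat aorta were embedded in collagen gels containing 5 ng/mL VEGF and cultured for 7 days with test compound. The total length of capillary-like sprouts growing out from each ring was measured in arbitrary units and reported with SEM.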

Assay [15] is filed under the species Rattus norvegicus. Description: Total tube length (arbitrary units) of aortic rings was measured by aortic ring assay in rat at 0.3 uM concentration of the compound. It is filed as functional, Aorta. The procedure, abridged: as §3
Assay [16] is filed under the species Rattus norvegicus. Description: Total tube length (arbitrary units) of aortic rings was measured by aortic ring assay in rat at 3 uM concentration of the compound. It is filed as functional, Aorta. Put shortly:
as §3

Assay [17] in a line: Inhibition of Fibroblast growth factor receptor 1.

Fibroblast growth factor receptor 1, sequence (P16092 whole entry): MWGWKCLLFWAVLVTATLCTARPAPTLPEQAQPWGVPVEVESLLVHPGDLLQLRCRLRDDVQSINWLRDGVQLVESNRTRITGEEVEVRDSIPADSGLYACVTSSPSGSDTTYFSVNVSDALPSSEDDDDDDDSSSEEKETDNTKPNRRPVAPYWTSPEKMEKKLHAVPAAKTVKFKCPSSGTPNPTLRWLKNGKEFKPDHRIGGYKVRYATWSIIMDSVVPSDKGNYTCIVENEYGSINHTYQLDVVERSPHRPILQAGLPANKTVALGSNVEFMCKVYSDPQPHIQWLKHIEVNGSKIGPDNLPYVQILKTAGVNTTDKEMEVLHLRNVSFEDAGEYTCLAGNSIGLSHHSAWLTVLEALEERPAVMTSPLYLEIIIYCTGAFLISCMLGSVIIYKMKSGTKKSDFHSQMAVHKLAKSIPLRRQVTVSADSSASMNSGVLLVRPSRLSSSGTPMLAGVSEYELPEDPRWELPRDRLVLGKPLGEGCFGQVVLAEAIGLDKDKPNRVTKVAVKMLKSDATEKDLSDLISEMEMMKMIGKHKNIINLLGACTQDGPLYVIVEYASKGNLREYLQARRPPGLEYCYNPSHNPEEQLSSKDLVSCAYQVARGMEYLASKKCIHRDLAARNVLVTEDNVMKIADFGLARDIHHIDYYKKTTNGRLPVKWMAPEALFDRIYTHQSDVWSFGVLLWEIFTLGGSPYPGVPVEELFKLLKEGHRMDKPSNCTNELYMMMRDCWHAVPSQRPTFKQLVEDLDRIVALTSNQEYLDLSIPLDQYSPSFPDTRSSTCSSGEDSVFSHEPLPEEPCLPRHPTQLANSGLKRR

For `CC(C)(Nc1nc(O)nc(Nc2ccc3ncsc3c2)n1)c1ccccc1`, the IC50 is more than 10 µM in assay [1]; more than 12.5 µM in [2]; 0.55 µM in assay [3]; 8 µM in [4]; 0.035 µM in [5]; 1 µM in assay [6]. Further, the IC50 was 4.3 µM in assay [7]; more than 12.5 µM in [8]; more than 10 µM in assay [9]; 0.4 µM in [10]; more than 10 µM in [11].
In the case of `Oc1nc(NCc2ccccc2)nc(Nc2ccc3ncsc3c2)n1`, the results for the IC50 in assay [5] and in assay [10] were 2 µM and more than 30 µM, respectively.
The corresponding values for `COc1nc(Nc2ccc3ncsc3c2)nc(NC(C)(C)c2ccccc2)n1` are 6.1 µM and more than 30 µM.
Turning to `CC(C)(Nc1nc(Cl)nc(Nc2ccc3ncsc3c2)n1)c1ccccc1`, the results for the IC50 in [5] and in assay [10] were 5.5 µM and 1.08 µM, respectively.
For `CN(Cc1ccccc1)c1nc(O)nc(Nc2ccc3ncsc3c2)n1` the same measures were 0.32 µM and 2.4 µM.
With `CC(C)(Nc1nc(O)nc(Nc2ccc3[nH]cnc3c2)n1)c1ccccc1`, the IC50 in [5] is 0.24 µM; in [10], more than 20 µM.
Consider `CC(C)N(Cc1ccccc1)c1nc(O)nc(Nc2ccc3ncsc3c2)n1`, for which the IC50 is more than 10 µM in [1]; more than 12.5 µM in assay [2]; 11 µM in assay [3]; more than 12.5 µM in assay [4]; 0.018 µM in assay [5]; 0.28 µM in [12]. Moreover, the IC50 in assay [6] is 0.18 µM; in assay [13] it was more than 10 µM; in assay [7] it was more than 12.5 µM; in assay [8], more than 12.5 µM; in assay [10], 0.28 µM; in [11] it was more than 10 µM. The Activity turned out to be 36.3 in [14], 1503 in [15] and 348 in assay [16].
Turning to `CC(C)(Nc1nc(NO)nc(Nc2ccc3ncsc3c2)n1)c1ccccc1`, the IC50 was more than 10 µM in [1]; 1.8 µM in [2]; 0.42 µM in [3]; 3.9 µM in assay [4]; 0.04 µM in [5]; 0.7 µM in assay [6]. Besides, the IC50 in assay [7] is 1.8 µM; in assay [8], 14 µM; in assay [9] it was more than 10 µM; in assay [10] it was 0.84 µM; in assay [11], more than 10 µM.
Consider `CCN(Cc1ccccc1)c1nc(O)nc(Nc2ccc3ncsc3c2)n1`, for which the 50% inhibitory concentration (IC50) is more than 10 µM in assay [1]; 4 µM in assay [3]; 2.5 µM in [4]; 0.049 µM in assay [5]; 0.4 µM in assay [6]; 3.1 µM in assay [7]. In addition, the IC50 in assay [8] was 4.3 µM; in [9], more than 10 µM; in assay [10] it was 0.6 µM; in assay [17], more than 12.5 µM; in assay [11] it was more than 10 µM.

For orientation: IC50 means the concentration needed to halve the response being measured.
